The structures appear in SMILES notation.

Holding throughout (type): functional, cell-based
The target of experiment [1] is T1, Sphingosine 1-phosphate receptor 1 (Homo sapiens, UniProt P21453). Put plainly: Antagonist activity at human S1P1 receptor expressed in CHO cell membrane by cAMP assay. The essentials:
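CHO cells stably expressing human S1P1, kept in selection medium with 125 nM methotrexate, seeded at 4 × 10⁵ cells/well and grown overnight. Serum was removed, cells preincubated 5 min with 1 mM IBMX, then stimulated 15 min with 30 µM forskolin ± 100 nM S1P plus test compound at various concentrations, with IBMX kept present. Cells were lysed in 1% Triton X-100; cAMP read by competitive kit assay (n = 3).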
In general terms: Cyclic AMP is a second messenger, typically raised through Gs and lowered through Gi signalling.

Experiment [2] deals with Sphingosine 1-phosphate receptor 2 (Homo sapiens, UniProt O95136). Put plainly: Antagonist activity at human S1P2 receptor expressed in CHO cell membrane by FLIPR assay. In outline:
(§1)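 Stably transfected CHO cells in HAM medium with 10% dialyzed FBS, seeded at 5 × 10⁴ cells/mL and grown 2 days. Buffer: HBSS without phenol red, 20 mM Hepes, 2.5 mM probenecid, pH 7.4. Loaded 45–60 min with 4 µM Fluo3-AM plus 0.04% pluronic acid, then washed. Serially diluted compound added for 10 min before S1P injection; calcium fluorescence read on FLIPR.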

Experiment [3] deals with Sphingosine 1-phosphate receptor 4 (Homo sapiens, UniProt O95977). Put plainly: Antagonist activity at human S1P4 receptor expressed in CHO cell membrane by FLIPR assay. The essentials: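 S1P4-expressing cells in HAM medium with 10% dialyzed FBS, seeded at 1 × 10⁵ cells/mL and grown 2 days. Buffer: HBSS without phenol red, 20 mM Hepes, 2.5 mM probenecid, pH 7.4. Fluo3-AM (4 µM, with 0.04% pluronic acid) loading for 45–60 min, then washed. Serially diluted compound given 10 min before S1P injection; calcium signal measured on FLIPR.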
Sphingosine 1-phosphate receptor 4, sequence (O95977 whole entry, looked up): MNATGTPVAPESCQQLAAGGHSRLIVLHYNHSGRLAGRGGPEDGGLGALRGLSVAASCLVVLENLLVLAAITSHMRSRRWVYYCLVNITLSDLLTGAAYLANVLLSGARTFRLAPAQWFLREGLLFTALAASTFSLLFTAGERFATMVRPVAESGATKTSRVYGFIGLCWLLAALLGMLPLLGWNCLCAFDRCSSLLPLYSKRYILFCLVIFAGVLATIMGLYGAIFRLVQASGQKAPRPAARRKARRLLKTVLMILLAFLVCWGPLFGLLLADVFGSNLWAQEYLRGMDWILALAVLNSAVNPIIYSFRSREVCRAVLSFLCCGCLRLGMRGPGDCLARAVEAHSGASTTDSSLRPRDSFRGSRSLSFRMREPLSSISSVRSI

In experiment [4] the target is Sphingosine 1-phosphate receptor 3 (Homo sapiens, UniProt Q99500). The experiment in a line: Antagonist activity at human S1P3 receptor expressed in CHO cell membrane by FLIPR assay. In outline: as §1
Sphingosine 1-phosphate receptor 3, sequence (Q99500 whole entry): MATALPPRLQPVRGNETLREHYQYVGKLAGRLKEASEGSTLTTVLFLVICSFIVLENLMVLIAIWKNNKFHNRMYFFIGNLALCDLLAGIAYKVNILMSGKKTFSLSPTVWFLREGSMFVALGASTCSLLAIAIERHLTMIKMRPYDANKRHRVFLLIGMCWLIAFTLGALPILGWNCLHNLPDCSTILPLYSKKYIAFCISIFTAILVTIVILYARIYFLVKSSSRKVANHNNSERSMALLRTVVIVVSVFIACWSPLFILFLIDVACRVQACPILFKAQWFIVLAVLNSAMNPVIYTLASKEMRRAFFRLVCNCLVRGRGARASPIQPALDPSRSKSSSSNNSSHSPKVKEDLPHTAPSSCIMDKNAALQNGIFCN
The target in experiment [5] is T1, Sphingosine 1-phosphate receptor 1. Put plainly: Antagonist activity at human S1P1 receptor expressed in CHO cell membrane by FLIPR assay. The essentials:
as §1

T1 sequence (P21453 whole entry): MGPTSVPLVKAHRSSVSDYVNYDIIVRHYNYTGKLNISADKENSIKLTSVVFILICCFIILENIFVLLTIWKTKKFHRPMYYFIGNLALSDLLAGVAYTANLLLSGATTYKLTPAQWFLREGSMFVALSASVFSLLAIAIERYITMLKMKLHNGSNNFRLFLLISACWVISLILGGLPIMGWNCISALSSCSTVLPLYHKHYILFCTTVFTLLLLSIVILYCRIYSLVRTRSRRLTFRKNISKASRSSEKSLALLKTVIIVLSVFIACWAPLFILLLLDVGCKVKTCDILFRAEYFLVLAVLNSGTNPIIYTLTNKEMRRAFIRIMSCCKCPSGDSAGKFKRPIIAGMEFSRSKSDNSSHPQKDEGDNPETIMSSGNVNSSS
Sphingosine 1-phosphate receptor 2, sequence (O95136 whole entry): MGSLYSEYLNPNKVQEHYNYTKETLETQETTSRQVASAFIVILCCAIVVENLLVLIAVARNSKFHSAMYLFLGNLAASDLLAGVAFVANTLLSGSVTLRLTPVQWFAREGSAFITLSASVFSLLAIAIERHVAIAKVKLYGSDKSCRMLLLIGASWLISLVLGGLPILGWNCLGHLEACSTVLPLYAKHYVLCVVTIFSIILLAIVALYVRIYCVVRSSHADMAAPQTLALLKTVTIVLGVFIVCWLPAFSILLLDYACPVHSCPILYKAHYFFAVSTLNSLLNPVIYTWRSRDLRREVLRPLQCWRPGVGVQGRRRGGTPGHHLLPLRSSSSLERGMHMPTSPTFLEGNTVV

As a reminder, the IC50 is the concentration that inhibits the measured activity by half. A high value points to weaker potency. In experiment [1], `CCCCCCCCCCC#CC(O)c1ccccc1-c1ccc(Sc2ccc(OCCCCCC)cc2)c(S(=O)(=O)O)c1` (configuration not stated) registered a 50% inhibitory concentration (IC50) of 0.52 µM.
Still for that read-out and setting: the figure for `CCCCCCCCCCC#CC(O)c1ccccc1-c1ccc(Oc2ccc(OCC)cc2)c(S(=O)(=O)O)c1` (configuration not stated) is 0.4 µM.
The same measure, in the same setting: the figure for `CCCCCCCCCCC#CC(O)c1ccccc1-c1ccc(Sc2ccc(OCCCCCCCC)cc2)c(S(=O)(=O)O)c1` (configuration not stated) is more than 2.4 µM; for `CCCCCCCCCCC#CC(O)c1cccc(-c2ccc(Oc3ccc(OCC)cc3)c(S(=O)(=O)O)c2)c1` (configuration not stated) it is 4.6 µM.
In experiment [1], `CCCCCCCCCCC#CC(O)c1ccccc1-c1ccc(Oc2ccccc2OCC)c(S(=O)(=O)O)c1` (configuration not stated) showed an IC50 of 8.9 µM.
For `CCCCOc1ccc(Sc2ccc(-c3ccccc3C(O)C#CCOCCCCCCCCCCCO)cc2S(=O)(=O)O)cc1` (configuration not stated), in experiment [1], the midpoint of inhibition, the IC50, lay at 0.13 µM.
In experiment [1], `CCCCCCCCCCC#CC(O)c1ccccc1-c1ccc(Sc2ccc(OC)cc2)c(S(=O)(=O)O)c1` (configuration not stated) came in with a half-inhibitory concentration (IC50) of 0.7 µM. Against the preceding compound, the IC50 is about 5.4-fold higher.
Still for that read-out and setting: the figure for `CCCCCCCCCCCCCCCCCC1=NN(c2ccc(Oc3ccc(OCC)cc3)c(S(=O)(=O)O)c2)C(=O)C1` is 17 µM.
Take `CCCCCCCCCCC#CC(O)c1ccccc1-c1ccc(Sc2ccc(OCCCC)cc2)c(S(=O)(=O)O)c1` (configuration not stated): the IC50 is 24 µM in experiment [2]; 40 µM in experiment [3]; 13 µM in experiment [4]; 0.19 µM in experiment [1]; 1 µM in experiment [5].
For `CCCCCCCCCCC#CC(O)c1ccccc1-c1ccc(Oc2cccc(OCC)c2)c(S(=O)(=O)O)c1` (configuration not stated), the 50% inhibitory concentration (IC50) in experiment [1] was more than 17 µM.
Still for that read-out and setting: under `CCCCCCCCCCC#CC(O)c1sccc1-c1ccc(Oc2ccc(OCC)cc2)c(S(=O)(=O)O)c1` (configuration not stated) stands 1.3 µM; under `CCCCCCCCCCC#CC(O)c1ccccc1-c1ccc(Sc2ccc(OCCC)cc2)c(S(=O)(=O)O)c1` (configuration not stated), 0.19 µM.
With `CCCCOc1ccc(Sc2ccc(-c3ccccc3C(O)C#CCOCCCCCCCO)cc2S(=O)(=O)O)cc1` (configuration not stated), the IC50 in experiment [2] was determined as 11 µM; in experiment [3], 6 µM; in experiment [4], 5 µM; in experiment [1] it was 0.031 µM; in experiment [5] it was 0.5 µM.
`CCCCOc1ccc(Sc2ccc(-c3ccccc3C(O)C#CCOCCCCCO)cc2S(=O)(=O)O)cc1` (configuration not stated): in experiment [1], the half-maximal inhibitory concentration (IC50) worked out at 0.34 µM.
With `CCCCCCCCCCC#CC(C)(O)c1ccccc1-c1ccc(Sc2ccc(OCCCC)cc2)c(S(=O)(=O)O)c1` (configuration not stated), the half-inhibitory concentration (IC50) in experiment [1] worked out at 1 µM.
In turn, `CCCCCCCCCCC#CC(O)c1ccc(-c2ccc(Oc3ccc(OCC)cc3)c(S(=O)(=O)O)c2)s1` (configuration not stated) had a half-maximal inhibitory concentration (IC50) in experiment [1] of 5.5 µM.
Turning to `CCCCOc1ccc(Sc2ccc(-c3ccccc3C(O)C#CCOCCCCCCCCCO)cc2S(=O)(=O)O)cc1` (configuration not stated), half-maximal inhibition in experiment [1] (IC50) was put at 0.098 µM.
Same read-out and setting: under `CCCCOc1ccc(Sc2ccc(-c3ccccc3C(O)C#CCOCCCO)cc2S(=O)(=O)O)cc1` (configuration not stated) stands more than 20 µM; under `CCCCCCCCCCC#CC(O)c1ccccc1-c1ccc(Sc2ccc(OCC)cc2)c(S(=O)(=O)O)c1` (configuration not stated), 0.4 µM.

The values above are taken from ChEMBL document CHEMBL1139900, “Synthesis and SAR studies of a novel class of S1P1 receptor antagonists” (Bioorg Med Chem, 2007).
